# Screening data deposited in PubChem BioAssay by The Scripps Research Institute Molecular Screening Center.
# Rows were chosen to be rich in hits. Some 4.5% of all compounds tested hit in one or more screens of this group.
# TAAR1 antag – human TAAR1 antagonists, primary screen, Fluo-8 calcium fluorescence, CHO RD-HGA16 cells. antagonist. Trace amine-associated receptor 1 (Homo sapiens), Q96RJ0. AID 624466, 2012. 360,000 tested, 1.5% active. inhibition, % at 3 µM;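 active = inhibition above a per-plate cutoff, the mean inhibition of test compounds on that plate plus 3 SD, cut at about 49% in these data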
# Target sequence (Q96RJ0 whole entry, looked up): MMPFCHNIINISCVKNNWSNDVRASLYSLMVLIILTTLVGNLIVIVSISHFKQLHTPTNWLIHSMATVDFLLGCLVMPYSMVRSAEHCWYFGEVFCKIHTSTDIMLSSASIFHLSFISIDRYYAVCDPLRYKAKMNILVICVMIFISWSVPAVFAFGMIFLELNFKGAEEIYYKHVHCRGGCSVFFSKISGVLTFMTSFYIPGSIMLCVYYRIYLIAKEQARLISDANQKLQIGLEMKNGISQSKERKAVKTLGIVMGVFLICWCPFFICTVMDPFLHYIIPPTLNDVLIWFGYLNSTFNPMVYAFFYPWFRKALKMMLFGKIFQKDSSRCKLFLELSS
#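 System: CHO RD-HGA16 cells bearing hTAAR1. Reagent: EC80 β-phenethylamine stimulus. Schedule: seeding 17-24 h prior, 75-min 37 °C, 30-min RT dye loading. Signal: Fluo-8 intracellular calcium dye fluorescence, real-time kinetic reads. Read-out: % inhibition from peak post-agonist over basal fluorescence ratio. Benchmarks: vehicle wells and EC80 agonist wells. Replicates: n of 1.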
# TAAR1 agonist – human TAAR1 agonists, primary screen, Fluo-8 calcium fluorescence, CHO RD-HGA16 cells; Trace amine-associated receptor 1 (Homo sapiens), Q96RJ0; vehicle wells 0%, saturating PEA agonist 100%; activation, % at 3 µM; 360,000 tested, 0.99% active;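 active = activation above the mean activation of all test compounds in the run plus 3 SD, cut at about 38% in these data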
#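 test system = CHO RD-HGA16 cells carrying human TAAR1 plus Gα16 | schedule = 17-24 h seeding, 75 min 37 °C dye, 30 min RT | compound dosing = 3 µM single concentration | control set = DMSO and PEA EC100 | replicates = n 1 | signal = Fluo-8 fluorescence, 5 s baseline then 140 s kinetic read | measure = percent activation vs PEA EC100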
# CHO parental Ca – ATP-evoked calcium signal inhibitors, parental CHO, primary screen, counter-screen for OX1R antagonist project, cell-based, fluorescence, Fluo-8 calcium dye; parental CHO-K1, ATP-induced calcium, Fluo-8 fluorescence; inhibition, % at 5.6 µM; 330,000 tested, 0.63% active; AID 463079, 2010;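 active = inhibition above that plate's mean sample inhibition plus 3 SD, cut at about 26% in these data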
#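 Assay system: parental CHO cells; Read-out basis: percent inhibition of ATP-evoked calcium rise, normalized to controls; Benchmarks: ATP and no-ATP DMSO wells; Compound dosing: single nominal dose of 5.6 µM per compound; Signal: Fluo-8 calcium dye fluorescence; Also added: ATP as calcium-mobilizing challenge; Repeats: singlicate.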
# OX1R antag-1 – antagonists of human orexin 1 receptor (OX1R); Orexin/Hypocretin receptor type 1 (Homo sapiens), O43613; OX1R-expressing cells, FRET antagonist read-out; inhibition, % at 6.6 µM; 330,000 tested, 1.8% active; AID 485270, 2010; in the data active = inhibition mostly above about 38%, no sharp cut-off; inactive = mostly below about 40%
# OX1R antag-2 – OX1R (HCRTR1) antagonists, primary screen, fluorescence, CHO/OX1R cells, Fluo-8 calcium, orexin A. Orexin/Hypocretin receptor type 1 (Homo sapiens), O43613. Fluo-8 calcium fluorescence. inhibition, % at 5 µM. 330,000 tested, 0.43% active;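 active = inhibition above its plate's threshold, mean inhibition of all tested compounds on the plate plus 3 SD, cut at about 37% in these data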
# GPR7 antag – GPR7 receptor antagonists, primary screen, cell-based, fluorescence, single concentration; Neuropeptides B/W receptor type 1 (Homo sapiens), P48145; GPR7-expressing cells, fluorescence antagonist assay; inhibition, % at 4.4 µM; 290,000 tested, 1.1% active; in the data active = inhibition above about 16%, passing the limit was not always enough;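 note: cells stimulated with the agonist NPW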
# Target sequence (P48145 whole entry, looked up): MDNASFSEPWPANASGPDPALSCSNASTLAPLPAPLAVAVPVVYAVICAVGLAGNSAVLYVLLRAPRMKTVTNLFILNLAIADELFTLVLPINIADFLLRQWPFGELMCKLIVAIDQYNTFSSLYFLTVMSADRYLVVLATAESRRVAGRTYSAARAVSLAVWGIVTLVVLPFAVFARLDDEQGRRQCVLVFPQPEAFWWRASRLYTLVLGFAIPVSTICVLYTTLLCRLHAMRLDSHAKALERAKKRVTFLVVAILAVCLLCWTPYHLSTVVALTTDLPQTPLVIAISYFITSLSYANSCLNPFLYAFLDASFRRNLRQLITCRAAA
# A number is an active result; - = inactive; . = not tested or not shown; + = active, no number.
SMILES,TAAR1 antag,TAAR1 agonist,CHO parental Ca,OX1R antag-1,OX1R antag-2,GPR7 antag
O=C(NCc1cc(C(F)(F)F)ccc1Cl)c1cccc2c1C(=O)c1ccc(N3CCC(Cc4ccccc4)CC3)cc1S2(=O)=O,.,.,-,-,-,.
O=C(COC(=O)C1(c2ccc(Cl)cc2)CCCC1)NC1CCS(=O)(=O)C1 (centres undefined),-,-,-,-,-,-
CCCCN1CC(COCc2ccccc2)Oc2cccc(NCc3cc(OC)c(OC)c(OC)c3)c2S1(=O)=O (centres undefined),-,-,.,.,.,.
COc1ccc2sc(N(CCCN(C)C)C(=O)c3ccc(S(=O)(=O)N4CCc5ccccc5C4)cc3)nc2c1,-,40.0,-,-,-,.
O=C(Nc1cccnc1)c1cc(-c2cccs2)on1,-,-,-,-,-,-
COc1ccc(CNCc2ccc(C(F)(F)F)cc2)cc1OC,-,-,-,-,-,-
CSc1nc(C)nc(N/C=C(\C#N)S(=O)(=O)c2ccccc2Cl)n1,-,-,-,-,-,-
Cn1ncc([N+](=O)[O-])c1C(=O)N/N=C/c1ccc(F)cc1,-,-,-,-,-,-
CCOC(=O)C1=CCN(S(=O)(=O)c2ccccc2F)C1c1ccc(Cl)c(Cl)c1 (centres undefined),-,-,.,.,.,.
O=C(NCc1ccco1)c1ccc(C(=O)NCc2ccco2)cc1,-,-,.,.,.,.
CN(C)CCCN1C(=O)c2cccc3c([N+](=O)[O-])ccc(c23)C1=O,-,-,-,68.2,-,-
O=C1CC(=O)Nc2cc(S(=O)(=O)Nc3cccc(C(F)(F)F)c3)ccc2N1,-,-,-,-,-,-
Cc1ccc(S(=O)(=O)N2CCCC2CNC(=O)c2ccc(F)c(F)c2)cc1 (centres undefined),-,-,-,70,-,.
O=S(=O)(CCSc1nc2ccccc2s1)c1nc2ccccc2s1,-,-,-,53,-,-
C/C(CC(=O)Nc1ccc([N+](=O)[O-])cc1)=N\NC(=O)c1ccccc1[N+](=O)[O-],-,-,32,-,-,-
Cc1ccc(-c2noc(CCCC(=O)NC3CCCCC3)n2)cc1,-,-,39.6,-,-,-
Cc1ccc(NC(=O)c2cc(-c3ccccc3)nn2-c2ccccc2)cc1,-,-,-,-,-,-
CCCN(CC(=O)Nc1ccccc1C)C(=O)c1ccc(N2CCCC(C)C2)c([N+](=O)[O-])c1 (centres undefined),-,-,.,.,.,.
O=[N+]([O-])c1cccc(S(=O)(=O)Nc2ccc(S(=O)(=O)NCC3CCCO3)cc2)c1 (centres undefined),-,-,-,-,-,-
O=[N+]([O-])c1cccc(-c2nc(-c3ccccc3)c(-c3cccs3)[nH]2)c1,58,-,-,-,-,-
COc1cccc(-c2nc(NCc3ccco3)c3ccccc3n2)c1O,-,-,-,-,-,-
COc1ccc(CN(CCC(c2ccccc2)c2ccco2)C(=O)c2ccco2)cc1 (centres undefined),-,-,-,-,-,-
N/C(=N\OC(=O)c1cccs1)c1cccc([N+](=O)[O-])c1,-,-,-,-,-,-
CCO[C@H]1OC(C(=O)NCc2ccccc2)=C[C@@H](c2cn(C(C)=O)c3ccccc23)[C@@H]1CCCO,-,45,-,-,-,-
COc1ccc(Cl)cc1NC(=O)NCC1CCN(Cc2cc(C)ccc2C)CC1,-,-,-,-,-,-
SMILES,TAAR1 antag,TAAR1 agonist,CHO parental Ca,OX1R antag-1,OX1R antag-2,GPR7 antag
O=C1c2cccc(O)c2C(=O)c2c(O)cc(CO)cc21,.,.,-,48,-,.
COc1cccc(-c2nc(NCc3ccccc3)c3ccccc3n2)c1O,-,-,-,37.3,-,-
OC(CN(c1ccccc1)c1ccccc1)Cn1cnc2ccccc21 (centres undefined),57,-,-,-,-,-
Cc1cc(C(=O)CN2C(=O)C(=O)N(Cc3ccccc3)C2=O)c(C)n1Cc1ccccc1,-,-,-,-,-,.
Cc1sc2ncnc(NCC3COc4ccccc4O3)c2c1C (centres undefined),-,-,62.0,-,-,-
O=C(CCC(=O)c1ccc(Br)cc1)Nc1cccc(C(F)(F)F)c1,-,-,-,-,-,-
CCC(C)(C)n1nnnc1C(c1cc2ccc(OC)cc2[nH]c1=O)N1CCc2ccccc2C1 (centres undefined),-,75,-,-,-,-
CCn1c(SCc2nc(CC(=O)Nc3ccccc3OC)no2)nnc1-c1cccs1,-,-,-,70,-,-
Cc1cccn2c(=O)c3cc(C(=O)NCC4CCCO4)c(=N)n(CCN4CCOCC4)c3nc12 (centres undefined),-,-,-,162.1,-,-
COCCCN(CC(=O)Nc1ccc(N2CCOCC2)cc1)S(=O)(=O)c1ccccc1,-,-,-,-,-,-
COC(=O)C1=C(C)N(C)C(=NCc2ccc3c(c2)OCO3)NC1c1ccc(F)cc1 (centres undefined),-,-,.,.,.,.
CCc1nc2c(OCc3ccc(OC(F)F)cc3)cccn2c1N(C)C(=O)c1ccc(OC)cc1,-,-,.,.,.,.
CC(Cc1ccc(O)c(O)c1)C(C)Cc1ccc(O)c(O)c1 (centres undefined),.,.,34,-,-,.
CC(=O)N1CCc2cc(S(=O)(=O)NCCC3=CCCCC3)ccc21,-,-,38,-,-,-
COc1cc2sc3cc(NCc4ccc(C)o4)ccc3c(=O)c2cc1OC,-,-,-,45,-,.
O=C(OCCNc1nc(-c2ccccc2)nc2ccccc12)c1ccncc1,-,-,-,57,-,-
COc1ccc(N2C[C@H](CSC)[C@@H](CC(=O)Nc3ccc(Br)cc3)C2=O)cc1,-,-,.,.,.,.
COc1ccc(OC)c(NC(=O)CCCCCn2nnc3ccccc3c2=O)c1,-,-,-,-,-,-
CC(Cc1ccccc1)NC(=O)CCNNC(=O)c1ccncc1 (centres undefined),-,-,.,.,.,.
O=C(NNC(=O)C1CC1)c1ccc(F)cc1F,-,-,-,-,-,.
